# From ChEMBL document CHEMBL1144702, “Synthesis and structure-activity relationship studies on tryprostatin A, an inhibitor of breast cancer resistance protein” (Bioorg Med Chem, 2008)
# pIC50: −log10 of the molar value. Activity calls are given as the source filed them. The calls are words filed in the database; no cut-off is given here.
# Assays:
# [1] = Antiproliferative activity against mouse tsFT210 cells after 48 hrs by WST-8 assay; assay type: functional, cell-based; conditions: tsFT210, 48 h
# In short: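 tsFT210 cells (temperature-sensitive cdc2 mutant from mouse mammary carcinoma FM3A), kept in RPMI 1640 with 10% fetal calf serum at 32 °C; exponentially growing cells exposed to compound at 32 °C for 48 h, then WST-8 added for 4 h at 37 °C; absorbance at 450 nm read to estimate cell number; IC50 reported.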
# [2] = Cell cycle arrest in mouse tsFT210 cells assessed as accumulation at G1 phase at 100 uM after 18 hrs by flow cytometry; assay type: functional, cell-based
# In short: (§1)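 Synchronous-culture assay: tsFT210 cells seeded at 1x10^5 cells/mL, preincubated 1 h at 32 °C, then incubated with compound 18 h at 32 °C; morphology checked by microscopy; DNA content by flow cytometry after staining with 50 μg/mL propidium iodide, 0.1% sodium citrate, 0.2% NP-40; nuclei/chromosomes stained with Hoechst 33258 after KCl swelling and Carnoy fixation.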
# [3] = Cytotoxicity against human H520 cells at 10 uM after 72 hrs by Cell Titer 96 Aqueous Non-Radioactive assay; assay type: functional; conditions: NCI-H520, 72 h, read-out: Inhibition
# In short: (§2)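 MCF7, NCI-H520 or PC-3 cells (RPMI-1640, 10% FBS) plated 1 × 10^4/well, 24 h at 37 °C, exposed 72 h to drug at 10 or 100 μM in DMSO or EtOH vehicle (controls usually 0.2%). Survival by MTS/PMS formazan absorbance at 490 nm, plate blank subtracted, as percent of vehicle wells; quadruplicate; etoposide or m-AMSA positive controls.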
# [4] = system: RPMI-8226; assay: Cytotoxicity against human RPMI8226 cells; assay type: functional
# [5] = system: CCRF-CEM; assay: Cytotoxicity against human CCRF-CEM cells; assay type: functional
# [6] = system: COLO 205; assay: Cytotoxicity against human COLO205 cells; assay type: functional
# [7] = system: BT-549; assay: Cytotoxicity against human BT549 cells; assay type: functional
# [8] = system: HOP-92; assay: Cytotoxicity against human HOP92 cells; assay type: functional
# [9] = system: MCF7; assay: Cytotoxicity against human MCF7 cells at 100 uM after 72 hrs by Cell Titer 96 Aqueous Non-Radioactive assay; assay type: functional; conditions: MCF7, 72 h, read-out: Inhibition; in short: as §2
# [10] = system: IGROV-1; assay: Cytotoxicity against human IGROV1 cells; assay type: functional
# [11] = system: K562; assay: Cytotoxicity against human K562 cells; assay type: functional
# [12] = system: LOX IMVI; assay: Cytotoxicity against human LOX IMVI cells; assay type: functional
# [13] = Cytotoxicity against human H520 cells at 100 uM after 72 hrs by Cell Titer 96 Aqueous Non-Radioactive assay; assay type: functional; conditions: NCI-H520, 72 h, read-out: Inhibition; in short: as §2
# [14] = system: PC-3; assay: Cytotoxicity against human PC3 cells at 10 uM after 72 hrs by Cell Titer 96 Aqueous Non-Radioactive assay; assay type: functional; conditions: PC-3, 72 h, read-out: Inhibition; in short: as §2
# [15] = system: SR; assay: Cytotoxicity against human SR cells; assay type: functional
# [16] = system: MCF7; assay: Cytotoxicity against human MCF7 cells after 72 hrs by Cell Titer 96 Aqueous Non-Radioactive assay; assay type: functional; conditions: MCF7, 72 h
# In short: (§3)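 MCF7, NCI-H520 and PC-3 cells in RPMI-1640 + 10% FBS, 2 mM L-glutamine, 0.1 mM non-essential amino acids; 1 × 10^4 cells/well, 24 h at 37 °C, then drug in DMSO or EtOH (<1%) for 72 h. Cells under 50% survival at 100 μM retested over further concentrations for GI50. MTS/PMS read at 490 nm, blank subtracted, versus vehicle wells; quadruplicate or more.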
# [17] = system: UO-31; assay: Cytotoxicity against human UO31 cells; assay type: functional
# [18] = system: DU-145; assay: Cytotoxicity against human DU145 cells; assay type: functional
# [19] = system: PC-3; assay: Cytotoxicity against human PC3 cells at 100 uM after 72 hrs by Cell Titer 96 Aqueous Non-Radioactive assay; assay type: functional; conditions: PC-3, 72 h, read-out: Inhibition; in short: as §2
# [20] = Cytotoxicity against human HL60 (TB) cells; assay type: functional; conditions: HL-60
# [21] = Cytotoxicity against human […]; assay type: functional
# [22] = Inhibition of tubulin polymerization in presence of microtubule-associated proteins
# In short: (§4)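 Tubulin containing MAPs in PME buffer (100 mM PIPES pH 6.9, 2 mM EGTA, 1 mM MgSO4) with GTP and drug in DMSO, tubulin added last; 37 °C, absorbance change at 351 nm over 10 min. Drug concentration varied across runs for delta absorbance versus concentration curves; colchicine standard curves made for each tubulin batch.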
# [23] = system: MCF7; assay: Cytotoxicity against human MCF7 cells at 10 uM after 72 hrs by Cell Titer 96 Aqueous Non-Radioactive assay; assay type: functional; conditions: MCF7, 72 h, read-out: Inhibition; in short: as §2
# [24] = system: MOLT-4; assay: Cytotoxicity against human MOLT4 cells; assay type: functional
# [25] = system: EKVX; assay: Cytotoxicity against human EKVX cells; assay type: functional
# [26] = system: OVCAR-3; assay: Cytotoxicity against human OVCAR-3 cells; assay type: functional
# [27] = system: PC-3; assay: Cytotoxicity against human PC3 cells after 72 hrs by Cell Titer 96 Aqueous Non-Radioactive assay; assay type: functional; conditions: PC-3, 72 h; in short: as §3
# [28] = biological target: DNA topoisomerase 2-alpha (Homo sapiens) (UniProt P11388); assay: Inhibition of topoisomerase 2 assessed as relaxation of supercoiled DNA at 100 uM
# Chain of DNA topoisomerase 2-alpha (Homo sapiens) (P11388 whole entry): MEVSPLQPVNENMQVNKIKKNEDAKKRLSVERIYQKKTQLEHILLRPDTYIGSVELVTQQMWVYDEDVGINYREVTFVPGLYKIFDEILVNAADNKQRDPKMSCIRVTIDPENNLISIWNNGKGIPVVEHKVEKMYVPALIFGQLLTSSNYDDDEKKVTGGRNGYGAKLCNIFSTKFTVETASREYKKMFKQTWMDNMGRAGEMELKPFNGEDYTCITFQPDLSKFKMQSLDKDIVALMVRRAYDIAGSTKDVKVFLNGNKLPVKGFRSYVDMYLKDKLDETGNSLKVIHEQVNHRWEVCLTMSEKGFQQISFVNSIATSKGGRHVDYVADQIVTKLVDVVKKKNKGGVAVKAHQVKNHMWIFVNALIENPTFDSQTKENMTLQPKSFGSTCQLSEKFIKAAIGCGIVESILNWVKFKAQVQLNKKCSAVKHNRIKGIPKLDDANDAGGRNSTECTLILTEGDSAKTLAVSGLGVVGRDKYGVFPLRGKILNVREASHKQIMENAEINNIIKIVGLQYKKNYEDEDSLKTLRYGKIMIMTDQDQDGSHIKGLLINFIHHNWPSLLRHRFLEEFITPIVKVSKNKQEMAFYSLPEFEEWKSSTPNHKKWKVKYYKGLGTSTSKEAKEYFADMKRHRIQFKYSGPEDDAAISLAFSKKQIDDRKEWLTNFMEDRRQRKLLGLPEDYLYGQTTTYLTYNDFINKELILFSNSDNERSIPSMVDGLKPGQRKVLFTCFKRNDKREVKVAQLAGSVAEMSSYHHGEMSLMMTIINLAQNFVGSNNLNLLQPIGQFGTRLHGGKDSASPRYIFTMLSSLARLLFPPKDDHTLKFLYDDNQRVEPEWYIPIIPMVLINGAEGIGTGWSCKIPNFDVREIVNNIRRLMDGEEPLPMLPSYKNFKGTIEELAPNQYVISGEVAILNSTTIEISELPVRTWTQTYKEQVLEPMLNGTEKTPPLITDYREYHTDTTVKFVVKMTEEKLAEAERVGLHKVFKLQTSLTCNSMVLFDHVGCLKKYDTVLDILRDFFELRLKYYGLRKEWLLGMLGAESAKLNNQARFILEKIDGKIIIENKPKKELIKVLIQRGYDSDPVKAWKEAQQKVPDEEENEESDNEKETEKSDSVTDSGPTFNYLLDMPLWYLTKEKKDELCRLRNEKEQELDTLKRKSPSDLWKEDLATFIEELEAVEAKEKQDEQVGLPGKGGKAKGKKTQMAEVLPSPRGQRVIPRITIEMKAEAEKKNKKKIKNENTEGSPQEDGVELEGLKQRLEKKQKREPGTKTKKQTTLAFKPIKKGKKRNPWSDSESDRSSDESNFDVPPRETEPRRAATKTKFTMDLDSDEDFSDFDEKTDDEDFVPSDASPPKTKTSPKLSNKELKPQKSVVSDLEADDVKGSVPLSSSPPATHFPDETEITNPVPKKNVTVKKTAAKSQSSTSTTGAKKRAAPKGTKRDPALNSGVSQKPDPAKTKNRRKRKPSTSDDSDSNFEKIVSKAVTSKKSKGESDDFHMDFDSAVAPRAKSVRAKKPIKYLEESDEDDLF
# [29] = Cell cycle arrest in mouse tsFT210 cells assessed as accumulation at G2/M phase at 100 uM after 18 hrs by flow cytometry; assay type: functional, cell-based; in short: as §1
# [30] = system: HT-29; assay: Cytotoxicity against human HT29 cells; assay type: functional
# [31] = Inhibition of tubulin polymerization in presence of microtubule-associated proteins at 60 uM; in short: as §4
structure (smiles),measurement,setting,value
COc1ccc2c(C[C@@H]3NC(=O)[C@@H]4CCCN4C3=O)cn(Cc3ccccc3)c2c1,pIC50,[1],4.34
same,Activity,[2],Active
COc1ccc2c(C[C@H]3NC(=O)[C@H]4CCCN4C3=O)c(CC=C(C)C)[nH]c2c1,percent cell survival relative to vehicle at 10 µM,[3],81.7%
same,GI50,[4],> 25 µM
same,GI50,[5],> 25 µM
same,GI50,[6],> 25 µM
same,GI50,[7],> 25 µM
same,GI50,[8],23.1 µM
same,cell survival (% of vehicle control) at 100 µM,[9],> 100%
same,GI50,[10],> 25 µM
same,GI50,[11],> 25 µM
same,GI50,[12],> 25 µM
same,cell survival (% of vehicle control) at 100 µM,[13],75.2%
same,percent cell survival relative to vehicle control at 10 µM,[14],> 100%
same,GI50,[15],> 25 µM
same,GI50,[16],> 25 µM
same,GI50,[17],> 25 µM
same,GI50,[18],> 25 µM
same,percent cell survival at 100 µM,[19],83.7%
same,GI50,[20],> 25 µM
same,GI50,[21],> 25 µM
same,pIC50,[22],< 3.15
same,cell survival (% of vehicle control) at 10 µM,[23],> 100%
same,GI50,[24],> 25 µM
same,GI50,[25],> 25 µM
same,GI50,[26],> 25 µM
same,GI50,[27],> 25 µM
same,Activity,[28],inactive
CC(C)=CCc1[nH]c2cc(N)ccc2c1C[C@@H]1NC(=O)[C@@H]2CCCN2C1=O,pIC50,[1],< 4.00
CC(C)=CCc1[nH]c2cc(N=[N+]=[N-])ccc2c1C[C@@H]1NC(=O)[C@@H]2CCCN2C1=O,pIC50,[1],4.22
same,Activity,[2],Active
same,Activity,[29],Active
COc1ccc2c(C[C@@H]3NC(=O)[C@@H]4CCCN4C3=O)c(Cc3ccccc3)[nH]c2c1,pIC50,[1],< 4.00
CC(C)=CCc1[nH]c2cc(N=C=S)ccc2c1C[C@@H]1NC(=O)[C@@H]2CCCN2C1=O,pIC50,[1],4.30
same,Activity,[2],Active
same,Activity,[29],Active
COc1ccc2c(C[C@@H]3NC(=O)[C@@H]4CCCN4C3=O)c[nH]c2c1,pIC50,[1],< 4.00
C=CCc1[nH]c2cc(OC)ccc2c1C[C@@H]1NC(=O)[C@@H]2CCCN2C1=O,pIC50,[1],4.22
same,Activity,[2],Active
same,Activity,[29],Active
COc1ccc2c(C[C@@H]3NC(=O)[C@H]4CCCN4C3=O)c(CC=C(C)C)[nH]c2c1,percent cell survival relative to vehicle at 10 µM,[3],99.3%
same,GI50,[4],92 µM
same,GI50,[5],99.4 µM
same,GI50,[6],> 100 µM
same,GI50,[7],> 100 µM
same,GI50,[8],16.8 µM
same,cell survival (% of vehicle control) at 100 µM,[9],99%
same,GI50,[10],50 µM
same,GI50,[11],> 100 µM
same,GI50,[12],> 100 µM
same,cell survival (% of vehicle control) at 100 µM,[13],98.5%
same,percent cell survival relative to vehicle control at 10 µM,[14],> 100%
same,GI50,[15],76.9 µM
same,GI50,[16],> 100 µM
same,GI50,[17],> 100 µM
same,GI50,[30],40.3 µM
same,GI50,[18],> 100 µM
same,percent cell survival at 100 µM,[19],> 100%
same,GI50,[20],> 100 µM
same,GI50,[21],> 100 µM
same,cell survival (% of vehicle control) at 10 µM,[23],> 100%
same,GI50,[24],> 100 µM
same,GI50,[25],> 100 µM
same,GI50,[26],85.5 µM
same,GI50,[27],> 100 µM
same,inhibition,[31],< 2%
COc1ccc2c(C[C@H]3NC(=O)[C@@H]4CCCN4C3=O)c(CC=C(C)C)[nH]c2c1,percent cell survival relative to vehicle at 10 µM,[3],> 100%
same,GI50,[4],7.76 µM
same,GI50,[5],11.9 µM
same,GI50,[6],12.4 µM
same,GI50,[7],9.77 µM
same,cell survival (% of vehicle control) at 100 µM,[9],> 100%
same,GI50,[10],> 50 µM
same,GI50,[11],17.7 µM
same,GI50,[12],33.5 µM
same,cell survival (% of vehicle control) at 100 µM,[13],> 100%
same,percent cell survival relative to vehicle control at 10 µM,[14],> 100%
same,GI50,[15],11.3 µM
same,GI50,[16],25.5 µM
same,GI50,[17],27.3 µM
same,GI50,[30],16.1 µM
same,GI50,[18],40 µM
same,percent cell survival at 100 µM,[19],> 100%
same,GI50,[20],35 µM
same,GI50,[21],13 µM
same,cell survival (% of vehicle control) at 10 µM,[23],> 100%
same,GI50,[24],12.2 µM
same,GI50,[25],> 50 µM
same,GI50,[26],> 50 µM
same,GI50,[27],21.7 µM
same,inhibition,[31],< 2%
COc1ccc2c(C[C@@H]3NC(=O)[C@@H]4CCCN4C3=O)cn(C)c2c1,pIC50,[1],< 4.00
C=CCn1cc(C[C@@H]2NC(=O)[C@@H]3CCCN3C2=O)c2ccc(OC)cc21,pIC50,[1],4.21
same,Activity,[2],Active
COc1ccc2c(C[C@@H]3NC(=O)[C@H](C(C)C)NC3=O)c(CC=C(C)C)[nH]c2c1,pIC50,[1],4.72
same,Activity,[2],Active
same,Activity,[29],Active
